Consider 31 compounds from ChEMBL document CHEMBL4049461, “Double-Winged 3-Hydroxypyrimidine-2,4-diones: Potent and Selective Inhibition against HIV-1 RNase H with Significant Antiviral Activity” (J Med Chem, 2017).

pEC50, pIC50: −log10 of the molar value.

A short description of data set [1]: Cytotoxicity against human P4R5 cells by MTS assay. Type of data set: cell-based. In general terms: Tetrazolium dyes change colour on reduction, which living cells bring about.
Data set [2] deals with Human immunodeficiency virus 1. Briefly: Antiviral activity against HIV1 infected in CD4/CXCR4/CCR5 expressing human P4R5 cells assessed as inhibition of viral replication preincubated with cells for 24 hrs followed by viral infection measured after 48 hrs by beta-galactosidase reporter gene assay. Type of data set: functional. The note with it: Human immunodeficiency virus 1, P4/R5. The method, boiled down: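 P4R5 indicator cells (CD4, CXCR4, CCR5; HIV LTR-driven β-galactosidase reporter) seeded 4 × 10³/well in DMEM/10% FBS with puromycin (1 μg/mL). Cells lysed, MUG substrate added, fluorescence β-galactosidase readout.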
For orientation: A reporter such as luciferase makes a cellular process visible.

Data set [3] can be described thus: Inhibition of recombinant full length HIV1 reverse transcriptase RNase H domain using RNA/DNA duplex substrate HTS1 assessed as reduction in internal cleavage of RNA strand by fluoresence assay. Set-up: species or system Human immunodeficiency virus 1. The essentials: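 Full-length HIV RT incubated with fluorescein/Dabcyl-labelled 18-mer RNA/DNA duplex HTS-1, which reports non-specific internal RNA cleavage, across a compound concentration series. Dose-response data fitted by nonlinear regression to logistic curves. IC50 given as mean ± SD from at least two independent experiments.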

A short description of data set [4]: Inhibition of recombinant full length HIV1 reverse transcriptase polymerase domain assessed as decrease in extension of 18 nucleotide DNA primer annealed to 100 nucleotide DNA template after 30 mins. Set-up: species or system Human immunodeficiency virus 1. The method, boiled down:
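20 nM RT, 40 nM 18-nt primer annealed to 100-nt DNA template, and 10 μM dNTPs in 50 mM Tris pH 7.8, 50 mM NaCl, 1% DMSO, with increasing compound concentrations. Reactions started with 6 mM MgCl2, run 30 min at 37 °C, and stopped with 100 mM EDTA.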

Data set [5] can be described thus: Inhibition of HIV integrase strand transfer activity expressed in Escherichia coli BL21 (DE3) using 5' biotin ATGTGGAAAATCTCTAGCA primer annealed with ACTGCTAGAGATTTTCCACAT 3' Cy5 template preincubated for 10 mins followed by primer/template addition measured after 30 mins by fluorescence assay. Set-up: species or system Human immunodeficiency virus. The method, boiled down:
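Integrase preincubated 10 min at 25 °C with compound (final 0.13–100 μM, duplicate) in 10 mM HEPES pH 7.5, 10% glycerol, 10 mM MnCl2, 1 mM DTT, 1 μM enzyme. Biotin/Cy5 oligo duplex added; 30 min at 37 °C; EDTA quench.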

Regarding `O=C(Nc1ccc(-c2ccccc2)cc1)c1c(NCc2ccccc2)[nH]c(=O)n(O)c1=O`, the midpoint of cytotoxicity in data set [1], the CC50, lay at 54 µM. Further, in data set [2], the pEC50 (commonly −log10 of the EC50, conventionally taken in molar units) was 4.82. Moreover, the pIC50 (as a rule, the IC50 on a negative log10 scale, so that one unit is a factor of ten) was 6.92 in data set [3], under 5.00 in data set [4] and under 4.00 in data set [5].
The like results for `Cc1ccc(NC(=O)c2c(NCc3ccccc3)[nH]c(=O)n(O)c2=O)cc1` were, in that order, 53 µM, 5.14, 7.72, 5.00 and 4.47.
`O=C(NCc1cccc(Cl)c1F)c1c(Nc2ccc(-c3ccccc3)cc2)[nH]c(=O)n(O)c1=O`: the pIC50 in data set [3] was 7.23; in data set [4], under 5.00; in data set [5] it was under 4.00.
Turning to `O=C(Nc1ccc(F)cc1F)c1c(NCc2ccccc2)[nH]c(=O)n(O)c1=O`, the CC50 (in general, the concentration that lowers cell viability or growth by half) in data set [1] was over 100 µM. Besides, in data set [2], the negative logarithm of the EC50 (pEC50) was under 4.70. The values for the pIC50 in data set [3], in data set [4] and in data set [5] were 7.10, under 5.00 and 4.54, respectively.
Regarding `O=C(Nc1ccc(-c2ccccc2)cc1)c1c(Nc2ccc(-c3ccccc3)cc2)[nH]c(=O)n(O)c1=O`, the pIC50 in data set [3] was 6.00; in data set [4] it was 5.74; in data set [5] it was under 4.00.
`O=C(Nc1ccccc1)c1c(NCc2ccccc2)[nH]c(=O)n(O)c1=O` gave a CC50 in data set [1] of 52 µM. Also, the pEC50 in data set [2] was 5.16. The pIC50 in data set [3] was 7.57; in data set [4], under 5.00; in data set [5], under 4.00.
For the compound `O=C(NCc1ccccc1)c1c(NCc2ccc(-c3ccccc3)cc2)[nH]c(=O)n(O)c1=O`, the pEC50 in data set [2] was under 4.70. The results for the pIC50 in data set [3], in data set [4] and in data set [5] were 7.27, under 5.00 and 5.80, respectively.
With `COc1cc2ccccc2cc1/C=N/NC(=O)c1cc(O)c(O)c(O)c1`, the pIC50 in data set [3] was 6.70; in data set [4], 6.30.
As for `O=C(NCc1cc(F)ccc1F)c1c(Nc2ccc(-c3ccccc3)cc2)[nH]c(=O)n(O)c1=O`, in data set [1], the CC50 was over 100 µM. The pEC50 in data set [2] is 5.43. Also, the values for the pIC50 in data set [3], in data set [4] and in data set [5] were 7.30, 5.02 and under 4.00, respectively.
On the same counts, the results for `O=C(Nc1cccc2ccccc12)c1c(Nc2ccccc2)[nH]c(=O)n(O)c1=O` are 76.8 µM, 4.94, 7.74, 5.11 and 5.49.
In the case of `O=C(NCc1ccc(F)cc1)c1c(Nc2ccc(-c3ccccc3)cc2)[nH]c(=O)n(O)c1=O`, the results for the pIC50 in data set [3], in data set [4] and in data set [5] were 7.33, under 5.00 and under 4.00, respectively.
Turning to `O=C(NCc1ccc(-c2ccccc2)cc1)c1c(NCc2ccc(-c3ccccc3)cc2)[nH]c(=O)n(O)c1=O`, the CC50 in data set [1] was over 100 µM. In addition, the pEC50 in data set [2] was under 4.70. Moreover, the values for the pIC50 in data set [3], in data set [4] and in data set [5] were 6.96, under 5.00 and under 4.00, respectively.
`O=C(Nc1ccc(-c2ccccc2)cc1)c1c(NCc2ccc(-c3ccccc3)cc2)[nH]c(=O)n(O)c1=O`: in data set [2], the pEC50 is under 4.70. Besides, the values for the pIC50 in data set [3], in data set [4] and in data set [5] were 6.85, under 5.00 and under 4.00, respectively.
`O=C(NCc1ccccc1)c1c(Nc2ccccc2)[nH]c(=O)n(O)c1=O` showed a CC50 in data set [1] of over 100 µM. Besides, in data set [2], the pEC50 was 6.22. Besides, the pIC50 is 7.25 in data set [3], under 5.00 in data set [4] and 6.64 in data set [5].
The like results for `O=C(Nc1ccc(C(F)(F)F)cc1)c1c(NCc2ccccc2)[nH]c(=O)n(O)c1=O` were, in that order, over 100 µM, under 4.70, 7.39, under 5.00 and under 4.00.
Consider `O=C(NCc1ccc(-c2ccccc2)cc1)c1c(NCc2ccccc2)[nH]c(=O)n(O)c1=O`, for which the CC50 in data set [1] was over 100 µM. In addition, in data set [2], the pEC50 was under 4.70. Besides, the pIC50 in data set [3] is 7.42; in data set [4], under 5.00; in data set [5], under 4.00.
With `O=C(NCc1ccccc1)c1c(Nc2ccc(-c3ccccc3)cc2)[nH]c(=O)n(O)c1=O`, the pIC50 in data set [3] is 6.96; in data set [4], under 5.00; in data set [5], 4.64.
For the compound `O=C(Nc1ccc(F)cc1)c1c(Nc2ccccc2)[nH]c(=O)n(O)c1=O`, in data set [1], the CC50 came to 58.4 µM. Besides, the pEC50 in data set [2] is 5.21. Further, the values for the pIC50 in data set [3], in data set [4] and in data set [5] were 8.40, under 5.00 and 5.51, respectively.
On the same counts, the results for `CCc1ccc(NC(=O)c2c(NCc3ccccc3)[nH]c(=O)n(O)c2=O)cc1` are over 100 µM, 5.07, 7.27, 5.00 and under 4.00.
`O=C(NCc1ccccc1F)c1c(Nc2ccc(-c3ccccc3)cc2)[nH]c(=O)n(O)c1=O`: the pIC50 in data set [3] was 7.40; in data set [4], under 5.00; in data set [5], under 4.00.
Take `O=C(Nc1ccc(F)cc1)c1c(NCc2ccccc2)[nH]c(=O)n(O)c1=O`: in data set [1], the CC50 is over 100 µM. Besides, in data set [2], the pEC50 is under 4.70. Besides, the negative-log IC50 (pIC50) in data set [3] was 7.72; in data set [4], 5.00; in data set [5] it was 4.15.
In turn, `O=C(NCc1cccc(F)c1)c1c(Nc2ccc(-c3ccccc3)cc2)[nH]c(=O)n(O)c1=O` yielded a CC50 in data set [1] of over 100 µM. Further, the pEC50 in data set [2] is 5.20. For the same compound, the pIC50 is 7.31 in data set [3], under 5.00 in data set [4] and under 4.00 in data set [5].
Regarding `O=C(Nc1ccc(-c2ccc(F)cc2)cc1)c1c(Nc2ccc(-c3ccccc3)cc2)[nH]c(=O)n(O)c1=O`, the pIC50 was 6.01 in data set [3], 5.80 in data set [4] and under 4.00 in data set [5].
In data set [1], `O=C(NCc1ccccc1)c1c(NCc2ccccc2)[nH]c(=O)n(O)c1=O` gave a CC50 of over 100 µM. Also, in data set [2], the pEC50 is 5.85. Besides, the pIC50 in data set [3] is 7.49; in data set [4], under 5.00; in data set [5], 6.85.
The compound `O=C(NCc1ccc(F)cc1F)c1c(Nc2ccc(-c3ccccc3)cc2)[nH]c(=O)n(O)c1=O` had a CC50 in data set [1] of over 100 µM. In addition, the pEC50 in data set [2] was 5.82. The pIC50 in data set [3] was 7.11; in data set [4], 5.07; in data set [5], under 4.00.
On to `O=C(Nc1ccc(C(F)(F)F)cc1)c1c(Nc2ccccc2)[nH]c(=O)n(O)c1=O`, for which the CC50 in data set [1] is over 100 µM. Besides, in data set [2], the pEC50 is 5.46. Moreover, the pIC50 in data set [3] was 7.42; in data set [4], 5.09; in data set [5] it was 5.02.
In data set [1], `O=C(Nc1ccccc1)c1c(Nc2ccccc2)[nH]c(=O)n(O)c1=O` gave a CC50 of over 100 µM. In data set [2], the pEC50 was 5.18. Besides, the pIC50 in data set [3] was 7.80; in data set [4] it was under 5.00; in data set [5] it was 5.82.
With `O=C(Nc1ccccc1)c1c(NCc2ccc(-c3ccccc3)cc2)[nH]c(=O)n(O)c1=O`, the pEC50 in data set [2] was under 4.70. The values for the pIC50 in data set [3], in data set [4] and in data set [5] were 7.33, under 5.00 and under 4.00, respectively.
Turning to `COc1ccc(-c2ccc(NC(=O)c3c(Nc4ccc(-c5ccccc5)cc4)[nH]c(=O)n(O)c3=O)cc2)cc1`, the values for the pIC50 in data set [3], in data set [4] and in data set [5] were 5.92, 5.85 and under 4.00, respectively.
With `Cc1ccc(NC(=O)c2c(Nc3ccccc3)[nH]c(=O)n(O)c2=O)cc1`, the CC50 in data set [1] is over 100 µM. For the same compound, the pEC50 in data set [2] was 5.35. In addition, the figures for the pIC50 in data set [3], in data set [4] and in data set [5] were 7.52, under 5.00 and 5.59, respectively.
The like results for `O=C(Nc1cccc2ccccc12)c1c(NCc2ccccc2)[nH]c(=O)n(O)c1=O` were, in that order, over 100 µM, under 4.70, 7.24, under 5.00 and 4.68.
